In brackets after ≈: the same amount, converted by molar mass. Activity calls are given as the source filed them. No cut-off for these calls is given here.
Key:
Salmonella typhimurium [1] = assay: Mutagenic activity in Salmonella Typhimurium TA1535 by Ames test in presence of S9 fraction; assay type: toxicity, organism-based; details: salmonella enterica subsp. enterica serovar typhimurium
Salmonella typhimurium [2] = assay: Mutagenic activity in Salmonella Typhimurium TA100 by Ames test in presence of S9 fraction; assay type: toxicity, organism-based; details: salmonella enterica subsp. enterica serovar typhimurium
[3] = Metabolic stability in rat liver microsomes assessed as half life; assay type: ADME, Microsome
[4] = target: T1, Sphingosine 1-phosphate receptor 1 (Homo sapiens, UniProt P21453); assay: Agonist activity at recombinant human S1P1 receptor expressed in HEK293 cells after 2 hrs by beta-arrestin assay; assay type: functional, cell-based
T1 sequence (P21453 whole entry): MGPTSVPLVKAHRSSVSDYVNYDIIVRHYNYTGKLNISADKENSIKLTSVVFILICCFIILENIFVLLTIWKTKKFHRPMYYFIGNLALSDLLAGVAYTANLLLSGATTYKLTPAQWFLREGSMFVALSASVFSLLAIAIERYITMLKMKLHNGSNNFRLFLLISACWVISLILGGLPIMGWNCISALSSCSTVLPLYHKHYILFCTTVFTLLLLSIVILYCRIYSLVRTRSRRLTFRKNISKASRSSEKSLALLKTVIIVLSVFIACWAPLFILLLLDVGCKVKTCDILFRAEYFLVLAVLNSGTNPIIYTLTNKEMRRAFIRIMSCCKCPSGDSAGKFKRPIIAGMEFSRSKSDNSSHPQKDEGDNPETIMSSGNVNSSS

Mus musculus [5] = assay: Immunomodulatory activity BALB/C mouse assessed as induction of lymphopenia at 0.3 to 3 mg/kg, po after 24 hrs; assay type: functional, organism-based; details: 1 to 10 mg/kg, in the assay text read “1 to 10 mg/kg” for “0.3 to 3 mg/kg”
[6] = target: Sphingosine 1-phosphate receptor 1 (Mus musculus, UniProt O08530); assay: Agonist activity at mouse S1P1 receptor expressed in HEK293 cells assessed as inhibition of forskolin-stimulated cAMP production after 1 hr by HTRF assay; assay type: functional, cell-based
Sequence of Sphingosine 1-phosphate receptor 1 (Mus musculus, UniProt O08530) (O08530 whole entry): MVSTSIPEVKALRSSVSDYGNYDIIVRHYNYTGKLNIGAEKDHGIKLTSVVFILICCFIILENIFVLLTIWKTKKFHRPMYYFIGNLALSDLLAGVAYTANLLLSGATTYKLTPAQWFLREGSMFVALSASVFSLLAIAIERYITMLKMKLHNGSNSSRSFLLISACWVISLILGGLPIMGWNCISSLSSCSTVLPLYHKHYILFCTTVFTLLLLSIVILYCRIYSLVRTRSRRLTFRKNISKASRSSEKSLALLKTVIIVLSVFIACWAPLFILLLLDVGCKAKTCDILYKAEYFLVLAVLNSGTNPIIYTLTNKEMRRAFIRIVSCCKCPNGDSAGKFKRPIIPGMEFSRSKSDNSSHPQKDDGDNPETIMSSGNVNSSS

Salmonella typhimurium [7] = assay: Mutagenic activity in Salmonella Typhimurium TA1535 by Ames test in absence of S9 fraction; assay type: toxicity, organism-based; details: salmonella enterica subsp. enterica serovar typhimurium
[8] = Agonist activity at dog S1P1 receptor expressed in HEK293 cells assessed as inhibition of forskolin-stimulated cAMP production after 1 hr by HTRF assay; assay type: functional, cell-based; details: HEK293, 1 h
[9] = target: Sphingosine 1-phosphate receptor 1 (Rattus norvegicus, UniProt P48303); assay: Agonist activity at rat S1P1 receptor expressed in HEK293 cells assessed as inhibition of forskolin-stimulated cAMP production after 1 hr by HTRF assay; assay type: functional, cell-based
Sequence of Sphingosine 1-phosphate receptor 1 (Rattus norvegicus, UniProt P48303) (P48303 whole entry): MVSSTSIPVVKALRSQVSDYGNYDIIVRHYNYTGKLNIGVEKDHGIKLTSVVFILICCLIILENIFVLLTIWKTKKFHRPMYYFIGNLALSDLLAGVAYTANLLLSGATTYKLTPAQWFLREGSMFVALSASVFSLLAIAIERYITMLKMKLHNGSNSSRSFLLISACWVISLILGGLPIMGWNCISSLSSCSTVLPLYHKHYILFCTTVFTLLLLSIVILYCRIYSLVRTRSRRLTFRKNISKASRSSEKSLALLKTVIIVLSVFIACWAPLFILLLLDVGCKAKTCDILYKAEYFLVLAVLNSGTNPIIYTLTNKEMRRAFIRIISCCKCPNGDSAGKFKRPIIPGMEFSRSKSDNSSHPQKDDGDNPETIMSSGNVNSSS

[10] = Cmax in Sprague-Dawley rat at 2 mg/kg, iv and 3 mg/kg, po; assay type: ADME, organism-based; details: in vivo
[11] = Protein binding in human; assay type: ADME, organism-based; details: in vivo, read-out: PB (converted)
Salmonella typhimurium [12] = assay: Mutagenic activity in Salmonella Typhimurium TA97a by Ames test in absence of S9 fraction; assay type: toxicity, organism-based; details: salmonella enterica subsp. enterica serovar typhimurium
[13] = Volume of distribution at steady state in Sprague-Dawley rat at 2 mg/kg, iv and 3 mg/kg, po; assay type: ADME, organism-based; details: in vivo, read-out: Vdss
Salmonella typhimurium [14] = assay: Mutagenic activity in Salmonella Typhimurium TA100 by Ames test in absence of S9 fraction; assay type: toxicity, organism-based; details: salmonella enterica subsp. enterica serovar typhimurium
Cytochrome P450 3A4 = Cytochrome P450 3A4 (Homo sapiens, UniProt P08684); assay: Inhibition of CYP3A4; assay type: ADME
Salmonella typhimurium [15] = assay: Mutagenic activity in Salmonella Typhimurium TA97a by Ames test in presence of S9 fraction; assay type: toxicity, organism-based; details: salmonella enterica subsp. enterica serovar typhimurium
[16] = target: Sphingosine 1-phosphate receptor 3 (Homo sapiens, UniProt Q99500); assay: Agonist activity at recombinant human S1P3 receptor expressed in HEK293 cells after 2 hrs by beta-arrestin assay; assay type: functional, cell-based
Sequence of Sphingosine 1-phosphate receptor 3 (Q99500 whole entry): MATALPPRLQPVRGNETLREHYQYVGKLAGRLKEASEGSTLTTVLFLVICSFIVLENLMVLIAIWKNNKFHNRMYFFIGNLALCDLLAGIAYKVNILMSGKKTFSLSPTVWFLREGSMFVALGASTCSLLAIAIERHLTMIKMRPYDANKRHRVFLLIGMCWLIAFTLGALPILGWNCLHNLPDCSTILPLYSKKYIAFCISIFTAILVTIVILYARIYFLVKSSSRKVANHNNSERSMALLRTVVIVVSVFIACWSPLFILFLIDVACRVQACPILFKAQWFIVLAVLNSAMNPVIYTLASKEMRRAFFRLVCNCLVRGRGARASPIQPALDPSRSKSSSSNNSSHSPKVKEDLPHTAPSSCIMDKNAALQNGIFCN

[17] = Agonist activity at monkey S1P1 receptor expressed in HEK293 cells assessed as inhibition of forskolin-stimulated cAMP production after 1 hr by HTRF assay; assay type: functional, cell-based; details: Macaca mulatta, HEK293, 1 h
[18] = Oral bioavailability in Sprague-Dawley rat at 3 mg/kg; assay type: ADME, organism-based; details: in vivo
Salmonella typhimurium [19] = assay: Mutagenic activity in Salmonella Typhimurium TA98 by Ames test in presence of S9 fraction; assay type: toxicity, organism-based; details: salmonella enterica subsp. enterica serovar typhimurium
[20] = target: Sphingosine 1-phosphate receptor 5 (Homo sapiens, UniProt Q9H228); assay: Agonist activity at recombinant human S1P5 receptor expressed in HEK293 cells after 2 hrs by beta-arrestin assay; assay type: functional, cell-based
Cytochrome P450 2C19 = Cytochrome P450 2C19 (Homo sapiens, UniProt P33261); assay: Inhibition of CYP2C19; assay type: ADME
[21] = Terminal half life in mouse; assay type: ADME, organism-based; details: in vivo, read-out: beta t1/2 (converted)
[22] = AUC (0 to last) in Sprague-Dawley rat at 2 mg/kg, iv and 3 mg/kg, po; assay type: ADME, organism-based; details: plasma
[23] = Protein binding in rat; assay type: ADME, organism-based; details: in vivo, read-out: PB (converted)
Cytochrome P450 1A2 = target: T2, Cytochrome P450 1A2 (Homo sapiens, UniProt P05177); assay: Inhibition of CYP1A2; assay type: ADME
T2 sequence (P05177 whole entry): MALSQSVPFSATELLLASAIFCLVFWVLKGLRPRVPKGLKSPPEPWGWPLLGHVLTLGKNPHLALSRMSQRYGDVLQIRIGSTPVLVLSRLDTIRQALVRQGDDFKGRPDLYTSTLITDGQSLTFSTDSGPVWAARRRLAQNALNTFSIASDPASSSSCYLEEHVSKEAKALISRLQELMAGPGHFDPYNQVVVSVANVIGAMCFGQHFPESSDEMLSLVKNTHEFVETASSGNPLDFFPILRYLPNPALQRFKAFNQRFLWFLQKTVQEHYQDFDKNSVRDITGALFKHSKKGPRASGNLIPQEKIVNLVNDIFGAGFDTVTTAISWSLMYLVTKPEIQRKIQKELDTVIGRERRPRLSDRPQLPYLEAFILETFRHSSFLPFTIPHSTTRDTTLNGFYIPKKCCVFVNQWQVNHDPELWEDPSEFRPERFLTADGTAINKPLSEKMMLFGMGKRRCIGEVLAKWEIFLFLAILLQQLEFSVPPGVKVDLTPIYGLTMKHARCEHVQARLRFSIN

[24] = target: T1, Sphingosine 1-phosphate receptor 1; assay: Agonist activity at human S1P1 receptor expressed in HEK293 cells assessed as inhibition of forskolin-stimulated cAMP production after 1 hr by HTRF assay; assay type: functional, cell-based
Procedure, shortened: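 Human S1P₁ cAMP HTRF read-out; each EC₅₀ is the mean of three or more replicates.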

Mus musculus [25] = assay: Immunomodulatory activity in po dosed BALB/C mouse assessed as induction of lymphopenia after 16 hrs; assay type: functional, organism-based
Procedure, shortened: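 Male BALB/c mice were dosed orally at 1, 3 or 10 mg/kg, or with vehicle (0.5% methylcellulose in water). Blood was sampled up to 24 h post-dose for lymphocyte counts and plasma drug levels (mean ± SD). An indirect PK/PD model was fitted to give the blood concentration suppressing lymphocytes by 50%.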

hERG (KCNH2) = hERG (KCNH2) (Homo sapiens, UniProt Q12809); assay: Inhibition of human ERG at 3 uM by patch clamp assay
Sequence of hERG (KCNH2) (Q12809 whole entry): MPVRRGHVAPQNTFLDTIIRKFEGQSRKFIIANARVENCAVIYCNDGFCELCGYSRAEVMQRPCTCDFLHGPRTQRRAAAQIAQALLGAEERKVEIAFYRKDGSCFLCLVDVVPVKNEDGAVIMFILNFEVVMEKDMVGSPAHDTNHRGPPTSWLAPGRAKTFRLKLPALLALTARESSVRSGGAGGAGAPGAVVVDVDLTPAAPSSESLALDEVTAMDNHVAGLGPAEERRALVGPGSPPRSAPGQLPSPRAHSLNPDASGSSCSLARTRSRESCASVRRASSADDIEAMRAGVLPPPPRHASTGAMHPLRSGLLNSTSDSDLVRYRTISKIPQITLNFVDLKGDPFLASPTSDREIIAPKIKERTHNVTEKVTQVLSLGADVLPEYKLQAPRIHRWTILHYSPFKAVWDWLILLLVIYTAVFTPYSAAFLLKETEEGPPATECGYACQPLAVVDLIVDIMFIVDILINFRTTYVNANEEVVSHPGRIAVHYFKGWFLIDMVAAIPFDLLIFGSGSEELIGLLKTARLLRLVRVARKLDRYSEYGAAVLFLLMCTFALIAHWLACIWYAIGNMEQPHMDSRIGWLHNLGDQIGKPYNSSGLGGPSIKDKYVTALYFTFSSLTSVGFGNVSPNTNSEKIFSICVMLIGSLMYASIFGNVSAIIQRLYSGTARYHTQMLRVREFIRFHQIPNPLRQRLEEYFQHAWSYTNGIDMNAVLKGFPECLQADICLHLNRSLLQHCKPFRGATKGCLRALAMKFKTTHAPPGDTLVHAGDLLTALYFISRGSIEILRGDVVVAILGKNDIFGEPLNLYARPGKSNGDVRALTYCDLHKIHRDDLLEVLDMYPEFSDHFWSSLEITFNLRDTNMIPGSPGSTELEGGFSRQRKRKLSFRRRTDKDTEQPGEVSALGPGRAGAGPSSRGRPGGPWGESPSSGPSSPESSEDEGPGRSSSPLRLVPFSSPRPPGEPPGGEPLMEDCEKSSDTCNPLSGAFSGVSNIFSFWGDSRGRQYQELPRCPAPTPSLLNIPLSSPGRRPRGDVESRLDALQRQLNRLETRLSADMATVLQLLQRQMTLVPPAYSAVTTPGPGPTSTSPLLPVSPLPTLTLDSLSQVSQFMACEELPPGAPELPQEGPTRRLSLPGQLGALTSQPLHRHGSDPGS

[26] = Metabolic stability in human liver microsomes assessed as half life; assay type: ADME, Microsome
Cytochrome P450 2C9 = Cytochrome P450 2C9 (Homo sapiens, UniProt P11712); assay: Inhibition of CYP2C9; assay type: ADME
Sequence of Cytochrome P450 2C9 (P11712 whole entry): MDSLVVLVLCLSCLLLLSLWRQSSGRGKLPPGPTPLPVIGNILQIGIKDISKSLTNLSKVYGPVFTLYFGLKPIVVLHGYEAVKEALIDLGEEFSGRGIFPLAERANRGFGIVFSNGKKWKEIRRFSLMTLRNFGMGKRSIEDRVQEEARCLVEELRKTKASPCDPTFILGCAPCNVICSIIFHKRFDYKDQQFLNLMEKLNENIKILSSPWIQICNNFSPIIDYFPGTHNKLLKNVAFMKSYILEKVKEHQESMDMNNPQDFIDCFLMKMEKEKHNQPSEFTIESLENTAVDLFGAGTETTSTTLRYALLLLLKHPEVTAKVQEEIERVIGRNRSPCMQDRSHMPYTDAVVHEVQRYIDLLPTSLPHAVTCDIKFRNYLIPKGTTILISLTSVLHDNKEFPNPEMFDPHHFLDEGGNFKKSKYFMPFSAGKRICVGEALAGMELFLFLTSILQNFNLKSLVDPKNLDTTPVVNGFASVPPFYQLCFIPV

[27] = Clearance in Sprague-Dawley rat at 2 mg/kg, iv and 3 mg/kg, po; assay type: ADME, organism-based; details: in vivo
[28] = target: Voltage-gated inwardly rectifying potassium channel KCNH2 (Homo sapiens, UniProt Q12809); assay: Displacement of [3H]astemizole from human ERG
Sequence of Voltage-gated inwardly rectifying potassium channel KCNH2 (Q12809 whole entry): as the sequence (Q12809 whole entry) above

Salmonella typhimurium [29] = assay: Mutagenic activity in Salmonella Typhimurium TA98 by Ames test in absence of S9 fraction; assay type: toxicity, organism-based; details: salmonella enterica subsp. enterica serovar typhimurium
[30] = Half life in Sprague-Dawley rat at 2 mg/kg, iv and 3 mg/kg, po; assay type: ADME, organism-based; details: in vivo
[31] = target: T3, Sphingosine 1-phosphate receptor 4 (Homo sapiens, UniProt O95977); assay: Agonist activity at recombinant human S1P4 receptor expressed in HEK293 cells after 2 hrs by beta-arrestin assay; assay type: functional, cell-based
T3 sequence (O95977 whole entry): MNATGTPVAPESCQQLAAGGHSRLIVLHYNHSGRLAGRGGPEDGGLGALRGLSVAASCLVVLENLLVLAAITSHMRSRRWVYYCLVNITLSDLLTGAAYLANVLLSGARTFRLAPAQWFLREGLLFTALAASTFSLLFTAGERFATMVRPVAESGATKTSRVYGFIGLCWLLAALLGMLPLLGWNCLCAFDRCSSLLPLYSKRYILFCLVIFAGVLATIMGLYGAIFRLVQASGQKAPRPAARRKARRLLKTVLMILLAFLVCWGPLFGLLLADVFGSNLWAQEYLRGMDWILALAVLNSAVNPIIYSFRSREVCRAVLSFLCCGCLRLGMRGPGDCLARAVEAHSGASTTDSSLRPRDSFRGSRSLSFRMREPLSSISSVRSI

Cytochrome P450 2D6 = Cytochrome P450 2D6 (Homo sapiens, UniProt P10635); assay: Inhibition of CYP2D6; assay type: ADME
Sequence of Cytochrome P450 2D6 (P10635 whole entry): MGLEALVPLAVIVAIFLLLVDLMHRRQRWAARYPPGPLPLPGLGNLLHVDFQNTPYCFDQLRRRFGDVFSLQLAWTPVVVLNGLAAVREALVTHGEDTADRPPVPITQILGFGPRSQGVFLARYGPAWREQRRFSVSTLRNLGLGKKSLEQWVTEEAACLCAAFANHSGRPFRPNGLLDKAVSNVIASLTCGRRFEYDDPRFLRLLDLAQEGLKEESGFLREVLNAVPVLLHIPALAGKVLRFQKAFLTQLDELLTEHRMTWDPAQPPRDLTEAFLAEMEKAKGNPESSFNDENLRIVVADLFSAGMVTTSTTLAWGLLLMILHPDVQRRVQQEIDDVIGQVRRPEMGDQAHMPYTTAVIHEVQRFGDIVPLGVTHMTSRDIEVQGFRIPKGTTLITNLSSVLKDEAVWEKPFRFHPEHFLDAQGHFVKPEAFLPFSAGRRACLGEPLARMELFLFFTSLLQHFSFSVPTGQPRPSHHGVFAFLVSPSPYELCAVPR

[32] = Tmax in Sprague-Dawley rat at 2 mg/kg, iv and 3 mg/kg, po; assay type: ADME, organism-based; details: in vivo
[33] = target: Sphingosine 1-phosphate receptor 2 (Homo sapiens, UniProt O95136); assay: Agonist activity at recombinant human S1P2 receptor expressed in HEK293 cells after 2 hrs by beta-arrestin assay; assay type: functional, cell-based
[34] = Clearance in Sprague-Dawley rat at 1 mg/kg, iv and 1.5 mg/kg, po; assay type: ADME, organism-based; details: in vivo
Mus musculus [35] = assay: Immunomodulatory activity BALB/C mouse assessed as induction of lymphopenia at 1 mg/kg, po after 5 hrs; assay type: functional, organism-based; set-up: dose 1 mg/kg
Procedure, shortened: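 Male BALB/c mice were given a single oral dose of 1.0 mg/kg or vehicle (0.5% methylcellulose). Blood lymphocytes were counted at one time point, 5 h post-dose, with n = 6 per dose group (mean ± SD). Lowering was judged relative to the vehicle group.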

[36] = Cmax in Sprague-Dawley rat at 1 mg/kg, iv and 1.5 mg/kg, po; assay type: ADME, organism-based; details: in vivo
[37] = Half life in Sprague-Dawley rat at 1 mg/kg, iv and 1.5 mg/kg, po; assay type: ADME, organism-based; details: in vivo
[38] = Tmax in Sprague-Dawley rat at 1 mg/kg, iv and 1.5 mg/kg, po; assay type: ADME, organism-based; details: in vivo
[39] = Oral bioavailability in Sprague-Dawley rat at 1.5 mg/kg; assay type: ADME, organism-based; details: in vivo
[40] = AUC (0 to last) in Sprague-Dawley rat at 1 mg/kg, iv and 1.5 mg/kg, po; assay type: ADME, organism-based; details: plasma
[41] = Volume of distribution at steady state in Sprague-Dawley rat at 1 mg/kg, iv and 1.5 mg/kg, po; assay type: ADME, organism-based; details: in vivo, read-out: Vdss

Row | half-life [3] [h] | EC50 [4] [nM] | EC50 [6] [nM] | EC50 [8] [nM] | EC50 [9] [nM] | fraction unbound [11] | IC50 (Cytochrome P450 3A4) [nM] | EC50 [16] [nM] | EC50 [17] [nM] | EC50 [20] [nM] | IC50 (Cytochrome P450 2C19) [nM] | IC50 (Cytochrome P450 1A2) [nM] | EC50 [24] [nM] | SMILES | Activity (Salmonella typhimurium [1]) | Activity (Salmonella typhimurium [2]) | Activity (Salmonella typhimurium [7]) | Activity (Salmonella typhimurium [12]) | Activity (Salmonella typhimurium [14]) | Activity (Salmonella typhimurium [15]) | Activity (Salmonella typhimurium [19]) | other results
1 | > 1 | 31 | 1.1 | 0.7 | 1 | 0.003 | > 50000 | > 100000 | 0.8 | 109 | > 50000 | > 50000 | 1.2 | N#Cc1cc(OC(F)(F)F)cc(-c2nc(-c3ccc4c(c3)CCN4C(=O)CCC(=O)O)no2)c1 | Non-toxic | Non-toxic | Non-toxic | Non-toxic | Non-toxic | Non-toxic | Non-toxic | Activity (Mus musculus [5]): inactive; Cmax [10]: 3820 ng/mL; Vd [13]: 0.275 L/kg; bioavailability [18]: 32.8%; half-life [21]: 3 h; AUC(0-t) [22]: 20200 ng·h/mL; fraction unbound [23]: 0.007; IC50 (Mus musculus [25]): 0.431 µg/mL (≈ 0.912 µM); inhibition at 3 µM (hERG (KCNH2)): 13%; half-life [26]: > 1 h; IC50 (Cytochrome P450 2C9): > 50000 nM; clearance [27]: 0.75 mL/min/kg; IC50 [28]: > 100000 nM; Activity (Salmonella typhimurium [29]): Non-toxic; half-life [30]: 2.9 h; EC50 [31]: 1330 nM; IC50 (Cytochrome P450 2D6): > 50000 nM; Tmax [32]: 2 h; EC50 [33]: > 100000 nM
2 | > 1 | 39 | 1.4 | 1.3 | 1.3 | 0.006 | > 50000 | 3100 | 1.1 | 88 | > 50000 | > 50000 | 4.6 | O=C(O)CCC(=O)N1CCc2cc(-c3noc(-c4cc(C(F)(F)F)cc(C(F)(F)F)c4)n3)ccc21 | Non-toxic | Non-toxic | Non-toxic | Non-toxic | Non-toxic | Non-toxic | Non-toxic | clearance [34]: 0.633 mL/min/kg; Activity (Mus musculus [35]): Active; Cmax [36]: 1740 ng/mL; half-life [37]: 8.5 h; Tmax [38]: 3 h; inhibition at 3 µM (hERG (KCNH2)): < 10%; half-life [26]: > 1 h; IC50 (Cytochrome P450 2C9): 34800 nM; IC50 [28]: > 100000 nM; Activity (Salmonella typhimurium [29]): Non-toxic; EC50 [31]: 160 nM; IC50 (Cytochrome P450 2D6): > 50000 nM; bioavailability [39]: 50.2%; AUC(0-t) [40]: 16000 ng·h/mL; EC50 [33]: > 100000 nM; Vd [41]: 0.564 L/kg
